Measurements reported in the RNAGym collection of RNA variant scans (doi:10.1126/science.aae0568).
Variants at the floor of the assay were thinned out.

B1: tRNA (parent)
chain: GUUCCGUUGGCGUAAUGGUAACGCGUCUCCCUCCUAAGGAGAAGACUGCGGGUUCGAGUCCCGUACGGAACG

Variants of: B1
Assay: yeast fitness relative to wild type (ratio to wild type); higher = fitter; tRNA-Arg(CCU), competitive growth, 37 C, YPD
Outline: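 A pool of Saccharomyces cerevisiae strains, each with a tRNA-Arg(CCU) gene variant at the native genomic locus, was competed in YPD at 37°C for 24 hours across six parallel replicates. The variants had been chemically synthesised at a 3% per-site mutation rate over 69 sites, and gene amplicons before and after competition were read by 100-nucleotide paired-end sequencing. Darwinian fitness relative to wild type rested on changes in genotype frequencies. Genotypes required ≥ 100 starting reads, and estimates < 0.5 were set to 0.5.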

Compared with A14U G38A, A14U G52A G56A is lower in yeast fitness: 0.573 for the first, ≤ 0.5 for the second.

A15C C29G A40U G52A and A15C A21G C27G cannot be ordered by yeast fitness: ≤ 0.5 for the first, ≤ 0.5 for the second.

First: A15C A37C
Second: A15C A37G
The yeast fitness of the first is higher: 0.639 for the first, 0.614 for the second.

Going from A14U U47A C61A to A15C A37C G41C C66A, the yeast fitness rises from ≤ 0.5 to 0.589.

A15C A20C G39C and A15C A21G G23A C27U cannot be ordered by yeast fitness: ≤ 0.5 for the first, ≤ 0.5 for the second.

Compared with A15C C33A C34U A36C, A14U C30U A42G C66G is lower in yeast fitness: 0.604 for the first, ≤ 0.5 for the second.

A14U G17A G23A G63A and A15C A40U G63A A65G G67A cannot be ordered by yeast fitness: ≤ 0.5 for the first, ≤ 0.5 for the second.

First: A15C C31G A40U G51A
Second: A15C C31A
The yeast fitness of the first is lower: ≤ 0.5 for the first, 0.561 for the second.

Going from A15C C31U to A14U C34U G39C, the yeast fitness falls from 0.742 to 0.56.

Compared with A14U G52U, A14U G52A is lower in yeast fitness: 0.592 for the first, ≤ 0.5 for the second.

Going from A14U U35C to A14U U35G, the yeast fitness falls from 0.601 to ≤ 0.5.

A14U C33G A42C C49U C55G and A14U G23A C29G C46A C55G G67A cannot be ordered by yeast fitness: ≤ 0.5 for the first, ≤ 0.5 for the second.

A14U C30U C46U G52C and A14U C30U U53A cannot be ordered by yeast fitness: ≤ 0.5 for the first, ≤ 0.5 for the second.

Going from A14U G18A U35A C46G A69U to A14U C34G A37C C62U, the yeast fitness falls from 0.591 to ≤ 0.5.

Going from A15C A21U C24U A57G G67U to A14U G17A A43U, the yeast fitness falls from 0.542 to ≤ 0.5.

A14U C30U C46U G52C A69U and A15C C24G A45G C55U cannot be ordered by yeast fitness: ≤ 0.5 for the first, ≤ 0.5 for the second.

First: A15C C61A
Second: A15C C61U
The yeast fitness of the first is higher: 0.761 for the first, 0.713 for the second.

Going from A15C C49U U54C C55G to A15C C22G C33U U59G C62G, the yeast fitness rises from 0.64 to 0.981.

Compared with A15C A37U C66U, A14U C49U G52A is lower in yeast fitness: 0.584 for the first, ≤ 0.5 for the second.

Compared with A15C A20C C29A A57G, A15C C24A U32A C55U is lower in yeast fitness: 0.561 for the first, ≤ 0.5 for the second.

A14U U32C U53A C55A and A15C C34G C49G U54C C66G G68C cannot be ordered by yeast fitness: ≤ 0.5 for the first, ≤ 0.5 for the second.

Compared with A14U U26G, A14U U26C is higher in yeast fitness: 0.675 for the first, 0.698 for the second.

First: A15C C27A C33U C34A C61U
Second: A15C C27U G58C
The yeast fitness of the first is lower: 0.509 for the first, 0.599 for the second.

Compared with A15C C46U C66A, A15C C60G is higher in yeast fitness: 0.55 for the first, 0.612 for the second.

Going from A15C C31G C33G C55U C61U to A15C A21U C24A C33A C66A, the yeast fitness falls from 0.504 to ≤ 0.5.

A15C A21G C22U C49U and A14U U35A A43C cannot be ordered by yeast fitness: ≤ 0.5 for the first, ≤ 0.5 for the second.

A15C C34U A36G C55A and A14U C30U C31A G63C cannot be ordered by yeast fitness: ≤ 0.5 for the first, ≤ 0.5 for the second.

Going from A14U C34U A40U G50C to A14U C31A C60A, the yeast fitness rises from ≤ 0.5 to 0.514.

A14U C60U C62U A70G and A14U U26C A42U C60G cannot be ordered by yeast fitness: ≤ 0.5 for the first, ≤ 0.5 for the second.

Going from A15C C27G G39C U47A A69U to A15C A43G C46A, the yeast fitness rises from ≤ 0.5 to 0.526.

Compared with A15C A21G A36G C49U G67U, A15C C27U A40G G52A A57U is higher in yeast fitness: ≤ 0.5 for the first, 0.692 for the second.

Going from A15C C24U A42C to A15C C22U U26G G52A, the yeast fitness rises from 0.62 to 0.732.

First: A15C C22G
Second: A15C C22U
The yeast fitness of the first is lower: 0.658 for the first, 0.689 for the second.

A15C A36U G58A G67A and A15C C24G A45G G52A C60A cannot be ordered by yeast fitness: ≤ 0.5 for the first, ≤ 0.5 for the second.

Going from A15C C60U A69G to A15C A21C A36U U47C G63A, the yeast fitness rises from ≤ 0.5 to 0.578.

A14U U28C A70C and A15C A20G C29G cannot be ordered by yeast fitness: ≤ 0.5 for the first, ≤ 0.5 for the second.

Going from A14U C49G C60A to A14U G68A, the yeast fitness rises from ≤ 0.5 to 0.721.

Going from A14U G68C to A14U U26G C55G, the yeast fitness falls from 0.694 to ≤ 0.5.

A15C C30A A69C and A15C A21U A69U cannot be ordered by yeast fitness: ≤ 0.5 for the first, ≤ 0.5 for the second.

First: A15C C22U A42U U47A
Second: A15C A37G A57C A69C
The yeast fitness of the first is lower: 0.511 for the first, 0.794 for the second.

A15C C22G G58C C62U and A14U U16C A42U cannot be ordered by yeast fitness: ≤ 0.5 for the first, ≤ 0.5 for the second.

A14U C34G A43U C46A C62U A69C and A14U C31U C34A U64A cannot be ordered by yeast fitness: ≤ 0.5 for the first, ≤ 0.5 for the second.

Compared with A14U C61U, A15C C30A A57G A69C is lower in yeast fitness: 0.591 for the first, ≤ 0.5 for the second.

Compared with A15C A21G C22U A57U, A15C C31G C55A is higher in yeast fitness: ≤ 0.5 for the first, 0.608 for the second.

Going from A15C C22G A43C G50A to A14U G17A C22U C33G, the yeast fitness rises from 0.556 to 0.567.

Compared with A15C C66G, A14U G67C is higher in yeast fitness: 0.618 for the first, 0.729 for the second.

Going from A14U G67U to A15C A42C G48A G50C, the yeast fitness rises from 0.562 to 0.587.

A15C C22G U32C G41A and A15C A43G C46A A70C cannot be ordered by yeast fitness: ≤ 0.5 for the first, ≤ 0.5 for the second.

Compared with A15C C33G, A15C C33U is higher in yeast fitness: 0.505 for the first, 0.572 for the second.

Compared with A14U U16A, A14U U26G A36G C60A is lower in yeast fitness: 0.667 for the first, ≤ 0.5 for the second.

A15C A37C C60U G67A and A14U G23A U28A C30A cannot be ordered by yeast fitness: ≤ 0.5 for the first, ≤ 0.5 for the second.

A14U U16A C33G A45C A69U and A15C A20G A21G A57U cannot be ordered by yeast fitness: ≤ 0.5 for the first, ≤ 0.5 for the second.

A14U G38A G58A and A15C C60A C62U cannot be ordered by yeast fitness: ≤ 0.5 for the first, ≤ 0.5 for the second.

Going from A15C C29U C31U to A14U U26C A42U, the yeast fitness rises from ≤ 0.5 to 0.676.

A14U U26C C49A and A14U U32G G52A G63C cannot be ordered by yeast fitness: ≤ 0.5 for the first, ≤ 0.5 for the second.

A15C A36U U64A and A15C C49A G68C cannot be ordered by yeast fitness: ≤ 0.5 for the first, ≤ 0.5 for the second.

Compared with A14U C55G C61G C66U, A15C C34U A57C is higher in yeast fitness: ≤ 0.5 for the first, 0.603 for the second.

Going from A14U G23C to A14U G23A, the yeast fitness falls from 0.508 to ≤ 0.5.

First: A15C A36C G38C C55U C66U
Second: A14U G17C A57G
The yeast fitness of the first is lower: ≤ 0.5 for the first, 0.505 for the second.

A15C A37C A42U and A14U U47A G67A cannot be ordered by yeast fitness: ≤ 0.5 for the first, ≤ 0.5 for the second.

First: A14U G50U
Second: A15C A21U A36C C49U A69U
The yeast fitness of the first is higher: 0.601 for the first, ≤ 0.5 for the second.

Going from A14U G52C C66U to A14U C55A C62U C66U, the yeast fitness rises from ≤ 0.5 to 0.553.

A15C C31G C49U U64C G67A and A15C A21U C24A C33A C61U cannot be ordered by yeast fitness: ≤ 0.5 for the first, ≤ 0.5 for the second.

A15C A20U C30A C31G and A14U G17A C22U G63C cannot be ordered by yeast fitness: ≤ 0.5 for the first, ≤ 0.5 for the second.

Going from A14U G18A A40G C62A to A14U G17C, the yeast fitness rises from ≤ 0.5 to 0.514.

A14U G25C A45G A69U and A14U G18A U35A A57C C62U cannot be ordered by yeast fitness: ≤ 0.5 for the first, ≤ 0.5 for the second.

Going from A15C A20C G41C to A15C G17A A65G, the yeast fitness rises from ≤ 0.5 to 0.576.

First: A15C G17A G68A
Second: A14U G44C
The yeast fitness of the first is lower: ≤ 0.5 for the first, 0.673 for the second.

Compared with A14U G44A, A15C A65U G67U is lower in yeast fitness: 0.582 for the first, ≤ 0.5 for the second.

Going from A15C C27G C61G to A14U U47G A65U, the yeast fitness falls from 0.781 to ≤ 0.5.

A15C A20G C31U A42C and A15C C46G A65G C66U cannot be ordered by yeast fitness: ≤ 0.5 for the first, ≤ 0.5 for the second.

A14U G17A G23A and A14U G17U C24A C30G cannot be ordered by yeast fitness: ≤ 0.5 for the first, ≤ 0.5 for the second.

A14U U26G A37C and A15C A20C C55G A70G cannot be ordered by yeast fitness: ≤ 0.5 for the first, ≤ 0.5 for the second.

A14U U16A C27G A40U C49G A65U and A15C C31G U32A C33U C34G cannot be ordered by yeast fitness: ≤ 0.5 for the first, ≤ 0.5 for the second.

A15C C24G A45G G56A A69C and A14U G23A C29G C46A C55G A57U C62U cannot be ordered by yeast fitness: ≤ 0.5 for the first, ≤ 0.5 for the second.

First: A14U U26G G39C A70U
Second: A15C A45C G48A
The yeast fitness of the first is lower: ≤ 0.5 for the first, 0.638 for the second.

A15C A21C A36U U47C G63A G68A and A14U U53A A65U cannot be ordered by yeast fitness: ≤ 0.5 for the first, ≤ 0.5 for the second.

Going from A14U C33G to A14U C33A, the yeast fitness rises from ≤ 0.5 to 0.629.

A14U C33U and A15C A45G C55U cannot be ordered by yeast fitness: ≤ 0.5 for the first, ≤ 0.5 for the second.

A15C C30U A42U C49G and A14U G23U U59A cannot be ordered by yeast fitness: ≤ 0.5 for the first, ≤ 0.5 for the second.

A15C A20G G25C C29U U35C A43U and A15C A20G G23A C46A C49G A65U A70U cannot be ordered by yeast fitness: ≤ 0.5 for the first, ≤ 0.5 for the second.

Going from A14U U19A C60G A70G to A15C C46U C61U G67A, the yeast fitness falls from 0.531 to ≤ 0.5.

Compared with A15C C33G G38C C62A, A14U C30U A37G A70G is lower in yeast fitness: 0.551 for the first, ≤ 0.5 for the second.

Work on A14U G51A C61G yielded a yeast fitness of 0.602.
